Each structure is given as a SMILES string. Some results are limits rather than exact numbers.

Assay [1] relates to Schistosoma mansoni. Nature of the assay: Incorporation of 1.3 *10e6 M [3H]uridine in hycanthone(HC) sensitive Schistosoma mansoni. Format: functional.
For assay [2], the system named is Schistosoma mansoni. The assay can be described thus: Incorporation of 5.2*10e6M [3H]-uridine in hycanthone(HC) sensitive Schistosoma mansoni. Format: functional.
Assay [3] deals with Schistosoma mansoni. Nature of the assay: Day 50% survival of worms in culture of HC resistant Schistosoma mansoni at 5.2*10e6M. Format: functional. An outline of the steps: (§1)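 Adult HC-resistant S. mansoni were exposed in vitro and kept in culture. The value is the day by which 50% of worms were dead. Cultures were ended at different times in different experiments. Concentrations are given in M × 10^6.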

In assay [4] the test system is Schistosoma mansoni. The assay can be described thus: Incorporation of 2.6 *10e6 M [3H]uridine in hycanthone(HC) resistant Schistosoma mansoni. It counts as functional. A digest of the protocol:
(§2)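 Adult HC-resistant S. mansoni were treated in vitro, and [3H]uridine incorporation by the worms was measured. Values are % of control. Concentrations are given in M × 10^6.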

For assay [5], the system named is Schistosoma mansoni. Nature of the assay: Incorporation of 1.3 *10e6 M [3H]uridine in hycanthone(HC) resistant Schistosoma mansoni. It counts as functional. An outline of the steps: as §2
For assay [6], the system named is Schistosoma mansoni. Nature of the assay: Day 50% survival of worms in culture of HC sensitive Schistosoma mansoni at 1.3 *10e6 M. It counts as functional.
For assay [7], the system named is Schistosoma mansoni. The assay can be described thus: Day 50% survival of worms in culture of HC resistant Schistosoma mansoni at 1.3 *10e6 M. It counts as functional. An outline of the steps: as §1
Assay [8] has as its system Schistosoma mansoni. Nature of the assay: Incorporation of 2.6 *10e6 M [3H]uridine in hycanthone(HC) sensitive Schistosoma mansoni. It counts as functional.
The test system of assay [9] is Schistosoma mansoni. Nature of the assay: Incorporation of 5.2*10e6M [3H]uridine in hycanthone(HC) resistant Schistosoma mansoni. Format: functional. A digest of the protocol: as §2
A short description of assay [10]: (§3) Total radioactivity of [3H]HNMC was evaluated after 3 days. Format: functional. An outline of the steps: (§4)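 3H-labelled drug (0.02 µCi) was mixed with 50 µg calf thymus DNA in 0.1 M citrate-phosphate buffer, pH 7, and incubated in the dark for 1.5 h at 37 °C. The mix was diluted in saline and dialysed against saline at 4 °C. Duplicate samples drawn from inside the bags at intervals up to 4 days were counted directly.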

For assay [11], the system named is Nucleic Acid. Nature of the assay: In vitro binding of [3H]HNMC to calf thymus DNA after precipitation with alcohol and TCA was measured after 3 days. It counts as nucleic-acid assay. To be noted: Bos taurus. A digest of the protocol: (§5)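 0.02 µCi of 3H-labelled drug was added to 50 µg calf thymus DNA in 20 µL of 0.1 M citrate-phosphate buffer, pH 7. Incubated 1.5 h at 37 °C in the dark, diluted to 0.1 mL saline and dialyzed against saline at 4 °C for up to 4 days. Duplicate 10 µL samples taken from inside the bags at intervals were counted directly, or after TCA precipitation.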

Assay [12] can be described thus: as §3. It counts as functional. A digest of the protocol:
as §4
This is another data set of the same source.

Assay [13] concerns HeLa. Nature of the assay: Incorporation of 10e-5 M [3H]uridine in HeLa cells in presence of HNMC measured as TCA precipitable radioactivity compared with non treated controls. Format: functional, cell-based. As to conditions: Homo sapiens. An outline of the steps: (§6)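 HeLa cells (10^6 per duplicate tube) were incubated 1 h with drug. [3H]uridine was then added and incubation continued 1 h with drug present. Cells were washed with cold saline and precipitated with 10% TCA. Precipitates were collected on glass filters, TCA-washed and counted. Values are % TCA-precipitable radioactivity versus untreated controls.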

Assay [14] deals with Schistosoma mansoni. Nature of the assay: Incorporation of 6M *10e6 [3H]uridine in hycanthone(HC) resistant Schistosoma mansoni. It counts as functional. A digest of the protocol: as §2
In assay [15] the test system is Schistosoma mansoni. Nature of the assay: Incorporation of 6M *10e6 [3H]-uridine in hycanthone(HC) sensitive Schistosoma mansoni. It counts as functional.
The test system of assay [16] is Nucleic Acid. Nature of the assay: In vitro binding of [3H]HNMC to calf thymus DNA after precipitation with alcohol and TCA was measured after 4 day. It counts as nucleic-acid assay. To be noted: Bos taurus. A digest of the protocol: as §5
For assay [17], the system named is HeLa. Nature of the assay: Incorporation of 2*10e-6 M [3H]uridine in HeLa cells in absence of HNMC measured as TCA precipitable radioactivity compared with non treated controls. To be noted: Homo sapiens. It counts as functional, cell-based. An outline of the steps:
(§7)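 HeLa cells (10^6 per duplicate tube) were exposed to drug for 1 h, washed three times with medium, then held 2 h in drug-free medium. [3H]uridine was added for 1 h. Cells were precipitated with 10% TCA, and precipitates were filter-collected and counted. Values are % TCA-precipitable radioactivity versus untreated controls.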

For assay [18], the system named is HeLa. The assay can be described thus: Incorporation of 2*10e-5 M [3H]uridine in HeLa cells in presence of HNMC measured as TCA precipitable radioactivity compared with non treated controls. It counts as functional, cell-based. As to conditions: Homo sapiens. An outline of the steps: as §6
Assay [19] relates to HeLa. Nature of the assay: Incorporation of 10e-5 M [3H]uridine in HeLa cells in absence of HNMC measured as TCA precipitable radioactivity compared with non treated controls. Format: functional, cell-based. As to conditions: Homo sapiens. An outline of the steps: as §7
Assay [20] concerns Schistosoma mansoni. The assay can be described thus: Incorporation of 1.2 M*10e6 [3H]uridine in hycanthone(HC) sensitive Schistosoma mansoni. It counts as functional.
Assay [21] relates to Nucleic Acid. The assay can be described thus: In vitro binding of [3H]HNMC to calf thymus DNA was measured after 4 day. It counts as nucleic-acid assay. To be noted: Bos taurus. A digest of the protocol:
as §5

Assay [22] concerns Nucleic Acid. The assay can be described thus: In vitro binding of [3H]HNMC to calf thymus DNA was measured after 1 day. Format: nucleic-acid assay. As to conditions: Bos taurus. An outline of the steps:
as §5

Assay [23] can be described thus: Total radioactivity of [3H]HNMC was evaluated after 2 hours. Format: functional. A digest of the protocol: as §4
The subject of assay [24] is Mus musculus. The assay can be described thus: In vivo antitumor activity against p-388 lymphocytic leukemia in mice at 3.13 mg/kg. It counts as functional. An outline of the steps: (§8)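 Murine P388 lymphocytic leukemia model tested by the National Cancer Institute. Compound given once daily for 9 days; activity expressed as T/C.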
The subject of assay [25] is Nucleic Acid. The assay can be described thus: In vitro binding of [3H]HNMC to calf thymus DNA after precipitation with alcohol and TCA was measured after 2 hours. It counts as nucleic-acid assay. To be noted: Bos taurus. An outline of the steps: as §5
Assay [26] concerns Schistosoma mansoni. The assay can be described thus: Day 50% survival of worms in culture of HC resistant Schistosoma mansoni. It counts as functional. An outline of the steps: as §1
Assay [27] relates to HeLa. Nature of the assay: Binding of 5x 10e-4 M [3H]HNMC to HeLa DNA. It counts as functional, Homo sapiens. A digest of the protocol: (§9)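 HeLa cells exposed 1 h to [3H]-labelled drug, washed three times with saline, then held 30 min at 37 °C in drug-free medium. After a 2 h digestion at 37 °C, crude DNA was ethanol-precipitated, purified on a CsCl density gradient, dialyzed and reprecipitated. DNA was quantified by A260. An aliquot was treated with DNase, and DNase-sensitive radioactivity was expressed as drug molecules per base pair.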

The test system of assay [28] is HeLa. Nature of the assay: Binding of 1x 10e-4 M [3H]HNMC to HeLa DNA. Format: functional, Homo sapiens. An outline of the steps: as §9
Assay [29] relates to Nucleic Acid. Nature of the assay: In vitro binding of [3H]HNMC to calf thymus DNA after precipitation with alcohol and TCA was measured after 1 day. Format: nucleic-acid assay. As to conditions: Bos taurus. A digest of the protocol: as §5
Assay [30] has as its system Schistosoma mansoni. The assay can be described thus: Incorporation of 1.2 M *10e6 [3H]uridine in hycanthone(HC) resistant Schistosoma mansoni. Format: functional. A digest of the protocol: as §2
Assay [31] relates to Schistosoma mansoni. Nature of the assay: Day 50% survival of worms in culture of HC sensitive Schistosoma mansoni. Format: functional.
The test system of assay [32] is HeLa. The assay can be described thus: Incorporation of 2*10e-5 M [3H]uridine in HeLa cells in absence of HNMC measured as TCA precipitable radioactivity compared with non treated controls. Format: functional, cell-based. As to conditions: Homo sapiens. A digest of the protocol:
as §7

Assay [33] relates to Nucleic Acid. Nature of the assay: In vitro binding of [3H]HNMC to calf thymus DNA after precipitation with alcohol and TCA was measured. It counts as nucleic-acid assay. As to conditions: Bos taurus. A digest of the protocol:
as §5

In assay [34] the test system is Mus musculus. Nature of the assay: In vivo antitumor activity against p-388 lymphocytic leukemia in mice at 6.25 mg/kg. Format: functional. A digest of the protocol:
as §8

In assay [35] the test system is Nucleic Acid. The assay can be described thus: In vitro binding of [3H]HNMC to calf thymus DNA after precipitation with alcohol and TCA was measured after 2 day. Format: nucleic-acid assay. As to conditions: Bos taurus. A digest of the protocol: as §5
Assay [36] can be described thus: Total radioactivity of [3H]HNMC was evaluated after 2 hr. Format: functional. An outline of the steps:
as §4

Assay [37] concerns HeLa. Nature of the assay: Incorporation of 2*10e-6 M [3H]uridine in HeLa cells in presence of HNMC measured as TCA precipitable radioactivity compared with non treated controls. To be noted: Homo sapiens. Format: functional, cell-based. A digest of the protocol: as §6
Assay [38] relates to HeLa. The assay can be described thus: Binding of 1x 10e-5 M [3H]HNMC to HeLa DNA. It counts as functional, Homo sapiens. A digest of the protocol:
as §9

Assay [39] has as its system Mus musculus. Nature of the assay: In vivo antitumor activity against p-388 lymphocytic leukemia in mice at 12.5 mg/kg; Toxic. Format: functional, organism-based. Also on record: dose 12.5 mg/kg. A digest of the protocol: as §8
In assay [40] the test system is Nucleic Acid. The assay can be described thus: In vitro binding of [3H]HNMC to calf thymus DNA was measured after 2 hours. To be noted: Bos taurus. Format: nucleic-acid assay. An outline of the steps: as §5
Assay [41] concerns Nucleic Acid. Nature of the assay: In vitro binding of [3H]HNMC to calf thymus DNA. Format: nucleic-acid assay. To be noted: Bos taurus. A digest of the protocol:
as §5

Assay [42] relates to Nucleic Acid. Nature of the assay: In vitro binding of [3H]HNMC to calf thymus DNA was measured after 3 days. Format: nucleic-acid assay. To be noted: Bos taurus. A digest of the protocol:
as §5

The subject of assay [43] is Nucleic Acid. The assay can be described thus: In vitro binding of [3H]HNMC to calf thymus DNA was measured after 2 days. It counts as nucleic-acid assay. To be noted: Bos taurus. A digest of the protocol: as §5
Assay [44] is described as follows: (§10) Total radioactivity of [3H]HNMC was evaluated after 1 day. Format: functional. A digest of the protocol:
as §4

A short description of assay [45]: as §10. Format: functional. A digest of the protocol:
as §4
The source holds these as a separate data set.

Regarding `CN(C)CCNc1ccc(CO)c2sc3ccc(O)cc3c(=O)c12`, the Control was 43% in the assay on Schistosoma mansoni [1]; 23% with Schistosoma mansoni [2]; 108% with Schistosoma mansoni [4]; 96% in the assay on Schistosoma mansoni [5]; 20% in the assay on Schistosoma mansoni [8]; 91% in the assay on Schistosoma mansoni [9]. Besides, the Effect with Schistosoma mansoni [3] is over 12 days; in the assay with Schistosoma mansoni [6], 9 days; in the assay with Schistosoma mansoni [7], over 12 days.

Regarding `CCN(CC)CCNc1ccc(COC(=O)NC)c2sc3ccccc3c(=O)c12`, the Radioactivity was determined as 100 c.p.m in assay [10]; 6900 c.p.m in the assay on Nucleic Acid [11]; 1350 c.p.m in assay [12]; 11% with HeLa [13]; 5100 c.p.m in the assay on Nucleic Acid [16]; 24% in the assay on HeLa [17]. Further, the Radioactivity came to 6% in the assay with HeLa [18]; 4% in the assay on HeLa [19]; 15000 c.p.m in the assay on Nucleic Acid [21]; 15000 c.p.m in the assay with Nucleic Acid [22]; 27500 c.p.m in assay [23]; 12300 c.p.m in the assay with Nucleic Acid [25]. Also, the Radioactivity in the assay with Nucleic Acid [29] stood at 9500 c.p.m; with HeLa [32] it was 2%; in the assay on Nucleic Acid [33] it was 11500 c.p.m; in the assay with Nucleic Acid [35], 8000 c.p.m; in assay [36], 27500 c.p.m; with HeLa [37] it was 57%. In addition, the Radioactivity is 52000 c.p.m with Nucleic Acid [40]; 134000 c.p.m with Nucleic Acid [41]; 16000 c.p.m in the assay with Nucleic Acid [42]; 14800 c.p.m in the assay with Nucleic Acid [43]; 150 c.p.m in assay [44]; 1750 c.p.m in [45]. The Control in the assay on Schistosoma mansoni [14] was 11%; with Schistosoma mansoni [15], 3%; in the assay with Schistosoma mansoni [20], 21%; in the assay on Schistosoma mansoni [30], 39%. The figures for the T/C in the assay on Mus musculus [24], in the assay with Mus musculus [34] and with Mus musculus [39] were 132%, 166% and “Toxic”, respectively. Also, the Effect with Schistosoma mansoni [26] is 8 days; with Schistosoma mansoni [31], 9 days. The Drug mol/base pair in the assay on HeLa [27] came out at 0.000203; in the assay on HeLa [28], 0.00105; in the assay with HeLa [38], 8.4e-05.

The values above are taken from ChEMBL document CHEMBL1124248, “Preparation and antischistosomal and antitumor activity of hycanthone and some of its congeners. Evidence for the mode of action of hycanthone” (1988).
